Assay: Toxicity liver stage against HepG2, at 10uM
Assay type: cell-based
Set-up: test concentration 10 uM, cell line HepG2-A16-CD81EGFP
Conditions: human, HepG2-A16-CD81EGFP cells; read-out: INHIBITION
In short: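 Uninfected HepG2-A16-CD81EGFP cells, 3 × 10^3 per well, 1536-well, plated on prespotted compound at 10 μM final, parasite-free screening media added to match infected plates; puromycin 10 μM positive, DMSO 0.5% negative; run in parallel with 48 h PbLuc assay at 37 °C, 5% CO2; viability by CellTiter-Glo luminescence, normalized to controls.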

O=C(NC1CCCC1)c1ccc(COCC(F)(F)F)o1
cytotoxicity at 10 µM: 10.6%

CCCNC(=O)COc1cccc(-c2nc(C(C)C)no2)c1
cytotoxicity at 10 µM: -77.9%

COC(=O)N1CC[C@@]2(C1)[C@H](OC)CN(c1ccccc1)S2(=O)=O
cytotoxicity at 10 µM: 5.78%

COc1cccc(-c2nc(C)c(C(=O)NCCC(=O)O)s2)c1
cytotoxicity at 10 µM: 8.69%

O=C(CCc1nc2cc(Br)cnc2[nH]1)NCCCN1CCOCC1
cytotoxicity at 10 µM: -2.67%

CCCS(=O)(=O)c1ccc(N2CCN(Cc3ccccc3)CC2)nn1
cytotoxicity at 10 µM: -5.93%

O=C(NCC(O)(c1cccs1)C1CC1)NC1CCCCC1 (centres undefined)
cytotoxicity at 10 µM: -2.25%

Cc1noc(C)c1S(=O)(=O)NCC(C)(O)c1ccc2c(c1)OCO2 (centres undefined)
cytotoxicity at 10 µM: 0.331%

O=C(Nc1cccnc1)C1CCN(c2cc(-n3ccnc3)ncn2)CC1
cytotoxicity at 10 µM: -3.3%

O=C(NCCNc1cc(-n2cccc2)ncn1)c1cccs1
cytotoxicity at 10 µM: -2.56%

CCOCC(=O)NCCC(O)c1ccoc1 (centres undefined)
cytotoxicity at 10 µM: -4.59%

CNC(=O)CS(=O)(=O)C1CCN(S(=O)(=O)c2cccc(C(C)=O)c2)CC1
cytotoxicity at 10 µM: 5.85%

COCCN1C(=O)C2(CCC(C(=O)Nc3ccc(C)cc3)CC2)N=C1C (centres undefined)
cytotoxicity at 10 µM: 12.3%

CCNC(=O)CC1CC2(CCN(C(C)=O)CC2)c2cc(F)ccc21 (centres undefined)
cytotoxicity at 10 µM: 6.83%

CCN(CC)[C@H]1COC[C@@H]2CN(Cc3cnn(C)c3)C[C@@H]21
cytotoxicity at 10 µM: 11.5%

CC(C)n1cnc(-c2nc(C(=O)N3CCCC3)c3ccccn23)c1
cytotoxicity at 10 µM: 6.47%

Cc1cccc(S(=O)(=O)N2Cc3c(CN(C)C)nn(C)c3C2)c1
cytotoxicity at 10 µM: -0.53%

COc1ccc(NC(=O)CSc2nncn2-n2cccc2)c(OC)c1
cytotoxicity at 10 µM: -2.74%

Cc1ccc(-c2[nH]c3ccccc3c2C(=O)O)c(C)c1
cytotoxicity at 10 µM: 12.3%

CC(C)CN1CCC2(CCN(C(=O)c3ccc(F)cc3)CC2)C1=O
cytotoxicity at 10 µM: 8.06%

CCn1c(SCC(N)=O)nnc1C(C)NC(=O)c1ccc(Cl)cc1 (centres undefined)
cytotoxicity at 10 µM: -36.4%

CCn1nc(C)c2c1cnn2CC(=O)N1CCN(C)CC1
cytotoxicity at 10 µM: 4.92%

c1cnnc(N[C@@H]2CC[C@@H]3CN(Cc4c[nH]c5ccccc45)C[C@@H]32)c1
cytotoxicity at 10 µM: 3.33%

Nc1cc(-c2c[nH]nc2C2CCN(C(=O)C3CCCC3)C2)ccn1 (centres undefined)
cytotoxicity at 10 µM: 7.49%

Cc1nc(NCc2ccccc2)cc(C(C)Cn2nc(C)c(C)c2C)n1 (centres undefined)
cytotoxicity at 10 µM: 7.03%

Cc1cc(-c2cncnc2)nc(C2CCCN2S(C)(=O)=O)n1 (centres undefined)
cytotoxicity at 10 µM: -6.21%

Cc1noc(C)c1-c1ccc(C2CCCN2C(=O)c2cccnn2)nc1 (centres undefined)
cytotoxicity at 10 µM: -18.9%

Cc1cccc(C(=O)N2CCCC[C@]3(C)NC(=O)CCC[C@H]23)n1
cytotoxicity at 10 µM: -21.3%

O=C(NC1CC1)C1(Cc2cc(-c3ccc(F)cc3F)no2)CCOCC1
cytotoxicity at 10 µM: 11%

Cc1nc(O)c2nnn(C[C@H]3CCCN3C(=O)c3cccs3)c2n1
cytotoxicity at 10 µM: -25.6%

CNc1cc(C2CCCN2Cc2ccccc2C(=O)O)ccn1 (centres undefined)
cytotoxicity at 10 µM: -5.28%

Cc1cc(C(=O)NCc2ccc(F)cc2)c2c(C3CCCN3)noc2n1 (centres undefined)
cytotoxicity at 10 µM: 7.16%

Cc1nnc(CN2CCCCC2c2nc(-c3ccccc3)no2)s1 (centres undefined)
cytotoxicity at 10 µM: -48.5%

CC1CCCN(C(=O)c2cn(-c3ccc(C(F)(F)F)cn3)nn2)C1 (centres undefined)
cytotoxicity at 10 µM: -51.3%

CN1CCN(C(=O)c2cccs2)Cc2ccccc21
cytotoxicity at 10 µM: -43.9%

CCOc1ccccc1CCNC(=O)NCC(O)c1cccs1 (centres undefined)
cytotoxicity at 10 µM: -4.47%

O=C(C1CCCC1)N1CCC(C(O)c2ccc(F)cc2)CC1 (centres undefined)
cytotoxicity at 10 µM: 8.54%

N#CC(NC(=O)c1cccc2c1OCCO2)c1ccc(F)cc1F (centres undefined)
cytotoxicity at 10 µM: -2.61%

CN1CCN(CCNC(=O)c2sccc2C2CC2)CC1
cytotoxicity at 10 µM: -149%

Cn1ncc2c(=O)[nH]c(N3CCCC3c3cccc(Cl)c3)nc21 (centres undefined)
cytotoxicity at 10 µM: 19.6%

CC(C)NC(=O)NC(C)c1ccc(-c2ccncc2)cc1 (centres undefined)
cytotoxicity at 10 µM: 0.67%

O=C(CCSc1ccccc1F)N1CCN(c2cnccn2)CC1
cytotoxicity at 10 µM: -51.7%

Cc1nc(-c2ccc(CC(=O)N3CCN(C(=O)C(C)C)CC3)cc2)cs1
cytotoxicity at 10 µM: 12.8%

COC(=O)c1ccc(N2CCN(C(=O)C3CC3)C(C)C2)cc1 (centres undefined)
cytotoxicity at 10 µM: -1.07%

c1ccc(N2CCC(NCc3cccc4cn[nH]c34)C2)cc1 (centres undefined)
cytotoxicity at 10 µM: 13.6%

O=C(c1ccc(-n2ccnc2)cc1)N1CCCC1
cytotoxicity at 10 µM: -7.55%

CC(C)c1n[nH]c(C2CN(C(=O)COCC(F)(F)F)CCO2)n1 (centres undefined)
cytotoxicity at 10 µM: -10.3%

Cc1cccc(S(=O)(=O)N2CSCC2C(=O)NC(C)(C)C)c1 (centres undefined)
cytotoxicity at 10 µM: -3.75%

O=C(CN1CCc2ccccc21)NCc1ccc(Cl)cc1
cytotoxicity at 10 µM: 12.4%

Cc1noc(C)c1CNC(=O)N1CCC(CN2CCC(C)CC2)CC1
cytotoxicity at 10 µM: 6.62%

O=C(Cc1ccc2c(c1)CCO2)N1CCCC1Cn1cccn1 (centres undefined)
cytotoxicity at 10 µM: -149%

CC(C)n1cc(CN2CCCN(C(=O)c3ccnn3C)CC2)cn1
cytotoxicity at 10 µM: 2.79%

CC(NC(=O)C1CCCC1)c1nc(-c2ccccc2)c[nH]1 (centres undefined)
cytotoxicity at 10 µM: 6%

CCN(CC)Cc1ccccc1NC(=O)N(C)Cc1ccc(OC)cc1
cytotoxicity at 10 µM: 10.7%

COc1ncccc1C(=O)N1CCCC1c1c(C)n[nH]c1C (centres undefined)
cytotoxicity at 10 µM: 10.7%

CC(c1nnc(-c2ccccc2)o1)N1CCC(Nc2ccccc2)CC1 (centres undefined)
cytotoxicity at 10 µM: 5.1%

Cc1cnn(C2CN(Cc3noc(C)n3)C2)c1
cytotoxicity at 10 µM: 40.3%

Cc1n[nH]c(C2CN(C(=O)c3cc(Cl)c[nH]3)CCO2)n1 (centres undefined)
cytotoxicity at 10 µM: 3.95%

Cc1occc1C(=O)N1CCC2(CC1)C(c1cnn(C)c1)CC(=O)N2C (centres undefined)
cytotoxicity at 10 µM: 5.66%

O=c1cc(Cn2cncn2)nc2n1CCCN(CC1CC1)C2
cytotoxicity at 10 µM: -2.65%

Cc1ncc(CN2CCN(C(=O)N(C)C)[C@@H]3CS(=O)(=O)C[C@@H]32)cn1
cytotoxicity at 10 µM: 7.86%

Cc1cc(-c2c(C)c(-c3cnn(C)c3)nc(N)c2C#N)oc1C
cytotoxicity at 10 µM: -93.5%

CC(Nc1nc(-c2ccccc2)nc2c1CCNCC2)c1cccnc1 (centres undefined)
cytotoxicity at 10 µM: -0.587%

CCc1ccc(CN2CCN(C)C3(CCC(=O)N(CC4CC4)CC3)C2)o1 (centres undefined)
cytotoxicity at 10 µM: -2.77%

CN(Cc1ccc2nsnc2c1)CC1(O)CCNC1 (centres undefined)
cytotoxicity at 10 µM: -11.7%

CCc1cc(NCCC(F)(F)F)nc(N2CCOCC2)n1
cytotoxicity at 10 µM: -4.65%

CCN(Cc1cccc(C(=O)Nc2c(C)cnn2C)c1)[C@H]1COC[C@@H]1O
cytotoxicity at 10 µM: -1.58%

CC(c1ccon1)N(C)C(=O)C1CCN(C2CCCCC2)CC1 (centres undefined)
cytotoxicity at 10 µM: -20.2%

CN1CC(C(=O)N2CCN(c3cccc(Cl)c3)C(=O)C2)NC1=O (centres undefined)
cytotoxicity at 10 µM: -3.94%

CC(C)N1CCC(N2CCCC(C(=O)NCC3(C)COC3)C2)CC1 (centres undefined)
cytotoxicity at 10 µM: -5.62%

CC(=O)N1CCc2c(nc(N(C)C)nc2N(C)CCO)C1
cytotoxicity at 10 µM: -2.48%

Cc1ccccc1C(C(=O)N(C)CCc1cnn(C)c1)N(C)C (centres undefined)
cytotoxicity at 10 µM: -3.57%

Fc1ccc(N2CCN(CCCc3cn[nH]c3)CC2)cc1
cytotoxicity at 10 µM: -144%

Cc1nc[nH]c1-c1c(-c2ccccc2)ncn1C1CCNC1 (centres undefined)
cytotoxicity at 10 µM: -52.4%

Cc1ccc(CN2CC3(CCN(C(=O)C4CC4)CC3)CC2C(=O)O)o1 (centres undefined)
cytotoxicity at 10 µM: 1.52%

Cc1csc2c(N3CCC(NCCCc4cnn(C)c4)CC3)ncnc12
cytotoxicity at 10 µM: 0.301%

Cc1cccc2ncn(C(C)Cn3cccn3)c(=O)c12 (centres undefined)
cytotoxicity at 10 µM: -4.4%

O=C(c1cccnc1O)N1CCOC(Cc2cccc(C(F)(F)F)c2)C1 (centres undefined)
cytotoxicity at 10 µM: 2.26%

O=C(CCCn1cnnn1)N1CCC(c2ccncc2)CC1
cytotoxicity at 10 µM: -4.8%

Cc1cc(C(=O)N2CCc3[nH]cnc3C2C(=O)O)c(-c2ccccc2)o1 (centres undefined)
cytotoxicity at 10 µM: -1.33%

Cc1nc[nH]c1CN1CCCC(CNC(=O)c2ccc(N)nc2)C1 (centres undefined)
cytotoxicity at 10 µM: 1.56%

CCNC(=O)N1C[C@@H](NC(C)=O)[C@H](c2ccc(C)o2)C1
cytotoxicity at 10 µM: -8.82%

Cc1ccccc1CCC1CCCN(Cc2c(C)[nH]c(=O)[nH]c2=O)C1 (centres undefined)
cytotoxicity at 10 µM: 5%

c1nc2c(c(NCCCn3cncn3)n1)CCN(CC1CCOC1)CC2 (centres undefined)
cytotoxicity at 10 µM: -10.6%

Cc1ccc(C)c(OC(C)C(=O)Nc2cccnc2)c1 (centres undefined)
cytotoxicity at 10 µM: 7.39%

CCN(Cc1ccoc1)Cc1nc(COC)no1
cytotoxicity at 10 µM: -0.566%

CNc1ncc(C(=O)N2CCCC(CO)(CCCOC)C2)cn1 (centres undefined)
cytotoxicity at 10 µM: -44.4%

CCC(Oc1ccc(N(C)S(C)(=O)=O)cc1)C(=O)NC (centres undefined)
cytotoxicity at 10 µM: 0.0646%

O=C(Cc1ccc(F)cc1)NCCNc1cc(N2CCCC2)ncn1
cytotoxicity at 10 µM: -8.37%

C[C@@H]1CN(CC(C)(C)N2CCCCC2)C[C@@]1(O)C1CC1
cytotoxicity at 10 µM: -0.519%

CCOc1ncccc1NC(=O)N1CCC(CN2CCOCC2)CC1
cytotoxicity at 10 µM: -13.6%

Cn1cc(NC(=O)N2CCC(OCc3ccccc3)CC2)ccc1=O
cytotoxicity at 10 µM: -5.75%

COc1cc(CNCCc2cnn(C)c2)cc(OC)c1OC
cytotoxicity at 10 µM: -9.51%

O=C(c1ccc(NC2CC2)nc1)N1CCCC(n2ccnc2)C1 (centres undefined)
cytotoxicity at 10 µM: -3.81%

CN(c1cccnn1)C1CCN(C(=O)c2ccc3c(c2)COC3)CC1
cytotoxicity at 10 µM: -12%

CC(C)(C)c1n[nH]c(C2CN(C(=O)CCC3CC3)CCO2)n1 (centres undefined)
cytotoxicity at 10 µM: -12.7%

O=C(CCCOCc1ccccc1)N1CCCC1c1ccccn1 (centres undefined)
cytotoxicity at 10 µM: -14.4%

COCCOc1ccc(NC(=O)N(C)Cc2ccsc2)cn1
cytotoxicity at 10 µM: -2.81%

O=C(O)c1csc(S(=O)(=O)Nc2cccc(OC(F)F)c2)c1
cytotoxicity at 10 µM: -2.63%

CCN1C[C@@H]2CN(C(=O)NCc3ccccc3)CCC[C@]2(C(=O)O)C1
cytotoxicity at 10 µM: 3.47%

O=C(NCCc1ccncc1)[C@@H]1CC[C@@H]2[C@@H](CCN2Cc2ccco2)O1
cytotoxicity at 10 µM: 1.15%

Cc1cnc(N2C[C@H]3CN(Cc4csc(C)n4)C(=O)[C@H]3C2)nc1
cytotoxicity at 10 µM: 12%

CCOC1COC2(CCN(Cc3cccc(F)c3)CC2)C1 (centres undefined)
cytotoxicity at 10 µM: 5.47%

CC(C)COC1CC2(CCN(Cc3nccn3C)CC2)C1
cytotoxicity at 10 µM: -158%

CN1CC2(CCN(C(=O)c3cccnc3)CC2)c2cccc(F)c21
cytotoxicity at 10 µM: 6.17%

c1coc(CN2CCOC3(COCCN(Cc4ccncc4)C3)C2)c1 (centres undefined)
cytotoxicity at 10 µM: 4.03%

CS(=O)(=O)N1C[C@H]2CC[C@@H](C1)N(C/C=C/c1ccc(F)cc1)C2
cytotoxicity at 10 µM: -15.5%

CCn1[nH]c(C)c2c(C(F)(F)F)cc(=O)nc1-2
cytotoxicity at 10 µM: -1.26%

CN(C)S(=O)(=O)N1C[C@H]2CC[C@@H](C1)N(Cc1ccc3[nH]ccc3c1)C2
cytotoxicity at 10 µM: 3.07%
